In ChEMBL document CHEMBL3784968, “Synthesis and mechanistic aspects of 2-anilinonicotinyl-pyrazolo[1,5-a]pyrimidine conjugates that regulate cell proliferation in MCF-7 cells via estrogen signaling” (2016):
Activity calls are given as the source filed them. No cut-off for these calls is given here.

Tests used:
[1] = tested on: SiHa; assay: Cytotoxicity against human SiHa cells assessed as cell viability after 24 to 48 hrs by MTT assay; type: functional
Outline: (§1)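 MTT viability assay in SiHa, HeLa (cervical), MCF-7 (breast) and IMR-32 (neuroblastoma) cells, treated with conjugates over 0.25 to 8 µM for 48 h.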

[2] = tested on: MCF7; assay: Cytotoxicity against human MCF7 cells assessed as cell viability after 24 to 48 hrs by MTT assay; type: functional; outline: as §1
[3] = tested on: HeLa; assay: Cytotoxicity against human HeLa cells assessed as cell viability after 24 to 48 hrs by MTT assay; type: functional; outline: as §1
[4] = Cytotoxicity against human IMR32 cells assessed as cell viability after 24 to 48 hrs by MTT assay; type: functional, IMR-32; outline: as §1
[5] = tested on: MCF7; assay: Cell cycle arrest in human MCF7 cells assessed as accumulation at G0 phase at 4 uM after 48 hrs (reference value: 3%); type: functional
Outline: (§2)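 MCF-7 breast cancer cells exposed 48 h to 4, 8, 16 or 32 µM; doxorubicin as positive control. Cell cycle phase distribution (G0, G1, S, G2/M) read as percentage of cells; G0 fraction taken as apoptotic cells.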

[6] = tested on: MCF7; assay: Cell cycle arrest in human MCF7 cells assessed as accumulation at G1 phase at 4 uM after 48 hrs (reference value: 63%); type: functional; outline: as §2
[7] = tested on: MCF7; assay: Cell cycle arrest in human MCF7 cells assessed as accumulation at S phase at 4 uM after 48 hrs (reference value: 9%); type: functional; outline: as §2
[8] = tested on: MCF7; assay: Cell cycle arrest in human MCF7 cells assessed as accumulation at G2/M phase at 4 uM after 48 hrs (reference value: 25%); type: functional; outline: as §2
[9] = tested on: MCF7; assay: Cell cycle arrest in human MCF7 cells assessed as accumulation at G0 phase at 8 uM after 48 hrs (reference value: 3%); type: functional; outline: as §2
[10] = tested on: MCF7; assay: Cell cycle arrest in human MCF7 cells assessed as accumulation at G1 phase at 8 uM after 48 hrs (reference value: 63%); type: functional; outline: as §2
[11] = tested on: MCF7; assay: Cell cycle arrest in human MCF7 cells assessed as accumulation at S phase at 8 uM after 48 hrs (reference value: 9%); type: functional; outline: as §2
[12] = tested on: MCF7; assay: Cell cycle arrest in human MCF7 cells assessed as accumulation at G2/M phase at 8 uM after 48 hrs (reference value: 25%); type: functional; outline: as §2
[13] = tested on: MCF7; assay: Cell cycle arrest in human MCF7 cells assessed as accumulation at G0 phase at 16 uM after 48 hrs (reference value: 3%); type: functional; outline: as §2
[14] = tested on: MCF7; assay: Cell cycle arrest in human MCF7 cells assessed as accumulation at G1 phase at 16 uM after 48 hrs (reference value: 63%); type: functional; outline: as §2
[15] = tested on: MCF7; assay: Cell cycle arrest in human MCF7 cells assessed as accumulation at S phase at 16 uM after 48 hrs (reference value: 9%); type: functional; outline: as §2
[16] = tested on: MCF7; assay: Cell cycle arrest in human MCF7 cells assessed as accumulation at G2/M phase at 16 uM after 48 hrs (reference value: 25%); type: functional; outline: as §2
[17] = tested on: MCF7; assay: Cell cycle arrest in human MCF7 cells assessed as accumulation at G0 phase at 32 uM after 48 hrs (reference value: 3%); type: functional; outline: as §2
[18] = tested on: MCF7; assay: Cell cycle arrest in human MCF7 cells assessed as accumulation at G1 phase at 32 uM after 48 hrs (reference value: 63%); type: functional; outline: as §2
[19] = tested on: MCF7; assay: Cell cycle arrest in human MCF7 cells assessed as accumulation at S phase at 32 uM after 48 hrs (reference value: 9%); type: functional; outline: as §2
[20] = tested on: MCF7; assay: Cell cycle arrest in human MCF7 cells assessed as accumulation at G2/M phase at 32 uM after 48 hrs (reference value: 25%); type: functional; outline: as §2
[21] = tested on: MCF7; assay: Down regulation of ER alpha expression in human MCF7 cells at 4 uM after 24 hrs by luciferase reporter gene assay; type: functional, cell-based
Outline: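 MCF-7 cells first transfected with ERα construct for 48 h, then compound exposure at 4 µM for 24 h; luciferase-based read-out; etoposide and doxorubicin run as standards.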

[22] = tested on: MCF7; assay: Down regulation of Bcl-2 expression in human MCF7 cells at 1 uM after 24 hrs by Western blot analysis; type: functional, cell-based
[23] = tested on: MCF7; assay: Down regulation of cyclin D expression in human MCF7 cells at 1 uM after 24 hrs by Western blot analysis; type: functional, cell-based
[24] = tested on: MCF7; assay: Down regulation of survivin expression in human MCF7 cells at 1 uM after 24 hrs by Western blot analysis; type: functional, cell-based

Compound	Activity [1]	Activity [2]	Activity [3]	Activity [4]	also measured
COc1cccc2c1C(=O)c1c(O)c3c(c(O)c1C2=O)C[C@@](O)(C(=O)CO)C[C@@H]3O[C@H]1C[C@H](N)[C@H](O)[C@H](C)O1 [DOXORUBICIN]	3.93 µM	0.473 µM	1.25 µM	4.5 µM	Activity [5]: 1%; Activity [6]: 44%; Activity [7]: 8%; Activity [8]: 48%; Activity [9]: 4%; Activity [10]: 37%; Activity [11]: 9%; Activity [12]: 50%; Activity [13]: 6%; Activity [14]: 34%; Activity [15]: 11%; Activity [16]: 49%; Activity [17]: 8%; Activity [18]: 36%; Activity [19]: 10%; Activity [20]: 46%
COc1ccc(-c2cc(C(=O)N3CCN(C(=O)c4cccnc4Nc4ccc(F)cc4)CC3)nc3cc(-c4ccccc4)nn23)cc1	5.93 µM	4.97 µM	3.79 µM	5.87 µM	
COc1ccc(-c2cc(C(=O)N3CCN(C(=O)c4cccnc4Nc4cc(OC)c(OC)c(OC)c4)CC3)nc3cc(-c4ccccc4)nn23)cc1	6.08 µM	3.83 µM	4.24 µM	6.62 µM	
COc1ccc(Nc2ncccc2C(=O)N2CCN(C(=O)c3cc(-c4cc(OC)c(OC)c(OC)c4)n4nc(-c5ccccc5)cc4n3)CC2)cc1OC	3.73 µM	4.24 µM	6.08 µM	5.75 µM	
O=C(c1cc(-c2ccc(F)cc2)n2nc(-c3ccccc3)cc2n1)N1CCN(C(=O)c2cccnc2Nc2ccc(F)cc2)CC1	7.21 µM	3.34 µM	3.86 µM	5.62 µM	
COc1cc(Nc2ncccc2C(=O)N2CCN(C(=O)c3cc(-c4ccc(F)cc4)n4nc(-c5ccccc5)cc4n3)CC2)cc(OC)c1OC	4.07 µM	7.59 µM	4.31 µM	5 µM	
COc1ccc(Nc2ncccc2C(=O)N2CCN(C(=O)c3cc(-c4ccc(F)cc4)n4nc(-c5ccccc5)cc4n3)CC2)cc1OC	6.62 µM	2.69 µM	6.33 µM	5.25 µM	
COc1ccc(Nc2ncccc2C(=O)N2CCN(C(=O)c3cc(-c4ccc(OC)c(OC)c4)n4nc(-c5ccccc5)cc4n3)CC2)cc1	5.1 µM	2.85 µM	4.62 µM	5.87 µM	
COc1ccc(Nc2ncccc2C(=O)N2CCN(C(=O)c3cc(-c4ccc(F)cc4)n4nc(-c5ccccc5)cc4n3)CC2)cc1	4.56 µM	8.08 µM	6.6 µM	5.37 µM	
COc1ccc(Nc2ncccc2C(=O)N2CCN(C(=O)c3cc(-c4ccc(OC)cc4)n4nc(-c5ccccc5)cc4n3)CC2)cc1	4.36 µM	2.93 µM	3.72 µM	6.37 µM	
COc1ccc(-c2cc(C(=O)N3CCN(C(=O)c4cccnc4Nc4ccc(OC)c(OC)c4)CC3)nc3cc(-c4ccccc4)nn23)cc1	3.73 µM	2.53 µM	5.87 µM	5.12 µM	
COc1ccc(-c2cc(C(=O)N3CCN(C(=O)c4cccnc4Nc4ccccc4)CC3)nc3cc(-c4ccccc4)nn23)cc1	3.33 µM	2.16 µM	2.43 µM	4.75 µM	Activity [5]: 1%; Activity [6]: 52%; Activity [7]: 9%; Activity [8]: 37%; Activity [9]: 2%; Activity [10]: 57%; Activity [11]: 9%; Activity [12]: 32%; Activity [13]: 4%; Activity [14]: 64%; Activity [15]: 7%; Activity [16]: 25%; Activity [17]: 13%; Activity [18]: 38%; Activity [19]: 10%; Activity [20]: 39%; Activity [21]: Active; Activity [22]: Active; Activity [23]: Active; Activity [24]: Active
COc1ccc(Nc2ncccc2C(=O)N2CCN(C(=O)c3cc(-c4ccc(OC)c(OC)c4)n4nc(-c5ccccc5)cc4n3)CC2)cc1OC	5.93 µM	2.61 µM	5.7 µM	5.25 µM	
